Calls of active or inactive are those of the source. No cut-off for these calls is given here.

Test [1] concerns HL-60. The test can be described thus: Concentration required for 50% reduction of cellular net growth of HL60 human leukemia cells; na=no activity. In kind it is functional, cell-based. In a few lines: (§1)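 HL60 leukemia cells were grown in 96-well format following a modified NCI protocol. Compounds in DMSO were tested in duplicate at five 10-fold dilutions, and controls received equivalent DMSO. After 48 h exposure, cells were fixed with ice-cold 80% (w/v) TCA for 60 min at 4 °C, then stained by SRB and read at OD 490 nm. Percent growth came from start versus end OD, corrected for medium-only background. GI50 and TGI were read from dose–response curves as the mean of 2–4 experiments ± SD.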

The subject of test [2] is HL-60. The test can be described thus: Concentration required for 50% reduction of cellular net growth of HL60 human leukemia cells. In kind it is functional. In a few lines: as §1
In test [3] the test system is MCF7S. The test is described as follows: Concentration required for 50% reduction of cellular net growth of MCF-7 human breast cancer cells. In kind it is functional. In a few lines: (§2)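 MCF7 breast cancer cells were grown in 96-well format following a modified NCI protocol. Compounds in DMSO were tested in duplicate at five 10-fold dilutions, and controls received equivalent DMSO. After 48 h exposure, cells were fixed with ice-cold 50% (w/v) TCA for 60 min at 4 °C, then stained by SRB and read at OD 490 nm. Percent growth came from start versus end OD, corrected for medium background. GI50 and TGI were taken from curves as the mean of 2–4 experiments ± SD.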

Test [4] has as its system MCF7S. The test can be described thus: Concentration required for Total growth inhibition of MCF-7 human breast cancer cells. In kind it is functional. In short, it runs like this: as §2
In test [5] the test system is HL-60. The test is described as follows: Concentration required for Total growth inhibition of HL60 human leukemia cells. In kind it is functional. In short, it runs like this:
as §1

Test [6] relates to MCF7S. The test can be described thus: Lethal concentration required for net loss in 50% of MCF-7 human breast cancer cells. Particulars: read-out: LC50 (the source's name). In kind it is functional. In short, it runs like this: (§3)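 Modified NCI protocol with SRB read-out after 48 h drug exposure. Compounds were diluted from a DMSO stock at 400× the top final concentration, at five 10-fold dilutions in duplicate, with DMSO-matched controls. Cells were fixed with ice-cold TCA (80% w/v for HL60, 50% w/v for MCF7) for 60 min at 4 °C. OD was read at 490 nm and corrected for medium-only background. Percent growth came from OD at the start versus the end of exposure. LC50 is the concentration giving net loss of 50% of cells, from dose-response curves; values are means of 2–4 experiments.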

Test [7] deals with MCF7S. The test can be described thus: Concentration required for 50% reduction of cellular net growth of MCF-7 human breast cancer cells;na=no activity. In kind it is functional, cell-based. In short, it runs like this:
as §2

The test system of test [8] is HL-60. The test is described as follows: Lethal concentration required for net loss in 50% of HL60 human leukemia cells. In kind it is functional. The following applies: read-out: LC50 (the source's name). In a few lines:
as §3

In test [9] the test system is MCF7S. The test is described as follows: Concentration required for 50% reduction of cellular net growth of MCF-7 human breast cancer cells; na=no activity. In kind it is functional, cell-based. In short, it runs like this:
as §2

The GI50 is the concentration that inhibits growth by half. Turning to `CC(C)(C)[Si](C)(C)O[C@H]1CCCO[C@@H]1CC#N`, the GI50 result with HL-60 [1] was “inactive”.

One may read the TGI as the concentration giving total growth inhibition. A high value points to less potent growth arrest. Turning to `CC(C)(C)[Si](C)(C)O[C@H]1CCCO[C@@H]1C/C=C/CO`, the GI50 with HL-60 [2] was found to be 27 µM; in the test with MCF7S [3], 25 µM. For the same compound, the TGI in the test on MCF7S [4] is 83 µM.

On to `COC(=O)/C=C/C[C@H]1OCCC[C@@H]1O[Si](C)(C)C(C)(C)C`, for which the figures for the TGI with HL-60 [5] and with MCF7S [4] were 77 µM and 48 µM, respectively. Besides, the GI50 with HL-60 [2] was 22 µM; in the test on MCF7S [3], 18 µM.

Take `C=CCO[C@H]1CCCO[C@@H]1CC=O`: in the test on HL-60 [1], the GI50 entry is “inactive”.

For the compound `CC(C)(C)[Si](C)(C)O[C@H]1CCCO[C@@H]1CC=O`, the GI50 with HL-60 [2] came out at 40 µM; in the test with MCF7S [3] it was 21 µM. For the same compound, in the test on MCF7S [4], the TGI is 82 µM.

As to `CC(C)(C)[Si](C)(C)O[C@H]1CCCO[C@@H]1CCO`, the results for the GI50 in the test on HL-60 [2] and with MCF7S [3] were 46 µM and 55 µM, respectively.

As for `COC(=O)/C=C/[C@H]1OCCC[C@@H]1O[Si](C)(C)C(C)(C)C`, the TGI in the test with HL-60 [5] was determined as 69 µM; with MCF7S [4] it was 80 µM. The 50% growth inhibitory concentration (GI50) in the test on HL-60 [2] is 22 µM; with MCF7S [3], 24 µM. Besides, in the test with MCF7S [6], the CC50 was found to be 94 µM.

Consider `COC(=O)/C=C/C[C@H]1OCCC[C@@H]1O`, for which the GI50 entry in the test on MCF7S [7] and with HL-60 [1] was “inactive” throughout.

With `CC(C)(C)[Si](C)(C)O[C@H]1CCCO[C@@H]1/C=C/CO`, the results for the GI50 in the test with HL-60 [2] and in the test with MCF7S [3] were 31 µM and 61 µM, respectively.

Regarding `COC(=O)/C=C/C[C@H]1OCCC[C@@H]1OC(=O)c1ccccc1`, the GI50 entry with MCF7S [3] and in the test on HL-60 [1] was “inactive” in each case.

`CC(C)(C)[Si](C)(C)O[C@H]1CCCO[C@@H]1/C=C\CO`: the TGI turned out to be 64 µM with HL-60 [5] and 23 µM with MCF7S [4]. Besides, the GI50 with HL-60 [2] was 26 µM; in the test on MCF7S [3] it was 6.4 µM. The results for the CC50 in the test with MCF7S [6] and with HL-60 [8] were 63 µM and 88 µM, respectively.

As to `OC/C=C/[C@H]1OCCC[C@@H]1O`, the GI50 entry in the test with MCF7S [7] and with HL-60 [1] was “inactive” each time.

In the test on MCF7S [3], `COC(=O)/C=C\[C@H]1OCCC[C@@H]1O[Si](C)(C)C(C)(C)C` yielded a GI50 of 32 µM. In addition, the GI50 entry in the test with HL-60 [1] was “inactive”. In addition, net growth in the test with MCF7S [4] stopped (TGI) at 82 µM.

Turning to `CC(C)(C)[Si](C)(C)OC/C=C/[C@H]1OCCC[C@@H]1O`, the 50% growth inhibitory concentration (GI50) in the test with MCF7S [3] was 86 µM. In addition, in the test on HL-60 [1], the GI50 result is “inactive”.

Turning to `COC(=O)/C=C/C[C@H]1OCCC[C@@H]1OC(C)=O`, the GI50 result in the test on MCF7S [9] and with HL-60 [1] was “inactive” each time.

These data come from ChEMBL document CHEMBL1142748, “The tert-butyl dimethyl silyl group as an enhancer of drug cytotoxicity against human tumor cells” (Bioorg Med Chem Lett, 2005).
